Assay outcomes from PubChem.
HTR5A inv ag: HTR5A inverse agonists in luminescence cell assay, primary screen, counter-screen for OPRM1-OPRD1 heterodimer inverse agonist project, full-deck HTS. AID 504634, 2011. inhibition, % at 9.3 µM. 5-hydroxytryptamine receptor 5A (Homo sapiens), P47898. HTR5A cell line, inverse agonism. hit rate 0.083% among 340,000; in the data active = inhibition mostly above about 23%, no sharp cut-off; inactive = mostly below about 18%;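 note: 0% = cells with DMSO and 100% = no-cell wells with DMSO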
Target sequence (P47898 whole entry, looked up): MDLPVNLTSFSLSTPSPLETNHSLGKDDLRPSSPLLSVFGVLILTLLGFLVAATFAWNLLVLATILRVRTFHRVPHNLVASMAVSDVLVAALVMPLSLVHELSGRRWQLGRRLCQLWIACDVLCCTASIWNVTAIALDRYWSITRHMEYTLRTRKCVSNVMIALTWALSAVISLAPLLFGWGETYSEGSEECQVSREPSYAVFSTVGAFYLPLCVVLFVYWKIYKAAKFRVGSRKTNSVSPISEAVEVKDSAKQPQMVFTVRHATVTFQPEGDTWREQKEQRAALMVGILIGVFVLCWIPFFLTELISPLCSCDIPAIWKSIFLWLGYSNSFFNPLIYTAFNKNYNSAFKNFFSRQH
OPRM1-OPRD1 ag: agonists of OPRM1-OPRD1 heterodimerization, primary screen, cell-based, luminescence; Mu-type opioid receptor (Homo sapiens) + Delta-type opioid receptor (Homo sapiens), …; cells; activation, % at 9.3 µM; hit rate 0.3% among 340,000; AID 504326, 2011;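 note: 0% = vehicle-treated cells and 100% = reference agonist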
Arrestin-AP2 inh: inhibitors of beta-arrestin/AP2 binding, primary screen, biochemical, GPCR trafficking, flow cytometry. FITC-arrestin peptide / GST-AP2 beads; AP2 beta2 appendage carries R879A mutation. inhibition, % at 10 µM. hit rate 0.31% among 340,000;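 active = inhibition above a set limit, near 3 SD of compounds lacking own fluorescence, cut at about 54% in these data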;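 note: plate controls were DMSO wells for no effect and 5 µM unlabelled arrestin peptide for full effect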
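System: GST-tagged AP2 beta2-adaptin appendage (R879A) on 4 µm glutathione beads / Reagent: FITC-arrestin peptide, 50 nM / Detection: HyperCyt-sampled flow cytometry, FL1 channel, ex 488/em 535 nm / Timing: 12 min plus 1 h, RT / Buffer or medium: PBS plus Tween 20 (0.05%) and BSA (0.1%)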
HTR5A ag ctr: HTR5A agonists in luminescence cell assay, primary screen, counter-screen for OPRM1-OPRD1 heterodimer agonist project, full-deck HTS | 5-hydroxytryptamine receptor 5A (Homo sapiens), P47898 | cell-based | activation, % at 9.3 µM | hit rate 0.61% among 340,000; in the data active = activation mostly above about 9.5%, no sharp cut-off; inactive = mostly below about 7.6%;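 note: 0% = cells with vehicle only and 100% = reference agonist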
MOR-DOR inv ag: inverse agonists of MOR-DOR heterodimerization, primary screen, cell-based, luminescence | AID 504357, 2011 | cell-based MOR-DOR heterodimer luminescence, inverse agonism | hit rate 0.21% among 340,000 | inhibition, % at 9.3 µM | Mu-type opioid receptor (Homo sapiens) + Delta-type opioid receptor (Homo sapiens), …; in the data active = inhibition above about 22%, passing the limit was not always enough;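 note: 0% = cells with DMSO and 100% = wells without cells with DMSO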
DAGLB inhibitor: DAGLB lipase inhibitors, primary screen, biochemical, fluorescence, HTS; AID 504411, 2011; inhibition, % at 5.17 µM; HEK293T DAGLB membrane lysate, EnzChek fluorogenic substrate; Diacylglycerol lipase-beta (Homo sapiens), Q8NCG7; hit rate 0.059% among 340,000; in the data active = inhibition above about 34%;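 note: 0% = enzyme with vehicle and 100% = wells lacking enzyme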
OPRM1-D1 ag cf: agonists of MOR-DOR heterodimerization, confirmation, cell-based, luminescence; shares compounds with OPRM1-OPRD1 ag; cells, luminescence complementation; activation, % at 9.3 µM; hit rate 45% among 830; AID 504904, 2011;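 note: 0% = vehicle-treated cells and 100% = reference agonist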
HTR5A ag counter: HTR5A agonists in cells, counter-screen for OPRM1-OPRD1 heterodimer agonist project, cell-based, luminescence; shares compounds with OPRM1-OPRD1 ag; HTR5A agonist counterscreen; activation, % at 9.3 µM; hit rate 8% among 830; in the data active = activation above about 17%;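 note: 0% = vehicle-treated cells and 100% = reference agonist response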
An asterisk follows results filed as active. In the library only some 1.4% were active in any assay of this set; here they are far more common. Cut-off read from the data, not from the text of the source, unless noted: active = activation above about 18%; inactive = the rest.

For CNC(=S)N1N=C(c2ccc(C)cc2)CC1c1ccc(Cl)cc1 (stereo unspecified) the results were HTR5A inv ag 11, OPRM1-OPRD1 ag 8, Arrestin-AP2 inh 16, HTR5A ag ctr -4, MOR-DOR inv ag -41 and DAGLB inhibitor -3.
For COc1cccc(N2CCN(c3ncnc4c3[nH]c3ccc(F)cc34)CC2C)c1 (stereo unspecified) the results were HTR5A inv ag -25, OPRM1-OPRD1 ag 43*, Arrestin-AP2 inh 3, HTR5A ag ctr 15*, MOR-DOR inv ag -256, DAGLB inhibitor 2, OPRM1-D1 ag cf -4 and HTR5A ag counter -8.
For COc1cc2c(cc1NC(=O)CSc1nccn1C)oc1ccccc12 the results were HTR5A inv ag 2, OPRM1-OPRD1 ag -4, Arrestin-AP2 inh -5, HTR5A ag ctr -1, MOR-DOR inv ag 22 and DAGLB inhibitor -5.
Screening O=C(N/N=C/c1cccnc1)c1ccccc1Br returned HTR5A inv ag -38, OPRM1-OPRD1 ag -2, Arrestin-AP2 inh 0, HTR5A ag ctr 1, MOR-DOR inv ag 11 and DAGLB inhibitor 0.
`Nc1c(N(Cc2ccccc2)C(=O)COc2cccc(Cl)c2)c(=O)[nH]c(=O)n1Cc1ccccc1` gave HTR5A inv ag 0, OPRM1-OPRD1 ag 21*, Arrestin-AP2 inh -4, HTR5A ag ctr 2, MOR-DOR inv ag -134, DAGLB inhibitor 13, OPRM1-D1 ag cf -2 and HTR5A ag counter -3.
For Cc1c(Cl)cccc1NC(=S)NCC(c1cccnc1)N(C)C (stereo unspecified) the results were HTR5A inv ag -13, OPRM1-OPRD1 ag 474*, Arrestin-AP2 inh 4, HTR5A ag ctr 0, MOR-DOR inv ag inactive, DAGLB inhibitor 0, OPRM1-D1 ag cf 15 and HTR5A ag counter 6.
`O=[N+]([O-])c1cccc(CON=Cc2ccccc2O)c1` gave DAGLB inhibitor -7.
For Cc1ccnc(NC(=O)c2ccccc2[N+](=O)[O-])c1 the results were HTR5A inv ag 10, OPRM1-OPRD1 ag 0, Arrestin-AP2 inh 18, HTR5A ag ctr 8, MOR-DOR inv ag 2 and DAGLB inhibitor 2.
O=C(c1sc2ccccc2c1Cl)N(Cc1ccccc1Cl)C1CCS(=O)(=O)C1 (stereo unspecified) was read as HTR5A inv ag -12, OPRM1-OPRD1 ag 52*, Arrestin-AP2 inh 7, HTR5A ag ctr 4, MOR-DOR inv ag -275, DAGLB inhibitor 2, OPRM1-D1 ag cf 18* and HTR5A ag counter 4.
O=C(c1sc2ccccc2c1Cl)N(Cc1ccccc1)C1CCS(=O)(=O)C1 (stereo unspecified) was read as HTR5A inv ag 0, OPRM1-OPRD1 ag 29*, Arrestin-AP2 inh -4, HTR5A ag ctr -2, MOR-DOR inv ag -146, DAGLB inhibitor 3, OPRM1-D1 ag cf 27* and HTR5A ag counter 5.
`CC12CCC(=O)N1C(C(=O)OCC(=O)Nc1cccc(S(=O)(=O)N3CCCCCC3)c1)CS2` (stereo unspecified) gave HTR5A inv ag -3, OPRM1-OPRD1 ag 0, Arrestin-AP2 inh 3, HTR5A ag ctr -1, MOR-DOR inv ag 1 and DAGLB inhibitor -1.
C[C@@H]1CN([C@H](C)CO)C(=O)c2cc(-c3ccc(C(=O)N(C)C)cc3)cnc2O[C@@H]1CN(C)C(=O)c1cccnc1 was read as DAGLB inhibitor 0.
Screening CC(=O)Nc1ccc(C(=O)OCC(=O)c2cccc([N+](=O)[O-])c2)cc1 returned HTR5A inv ag 8, OPRM1-OPRD1 ag -3, Arrestin-AP2 inh 3, HTR5A ag ctr -2, MOR-DOR inv ag 14 and DAGLB inhibitor 1.
Screening O=C(N/N=C/c1cccnc1)c1ccccc1OCc1ccc(Br)cc1 returned HTR5A inv ag 8, OPRM1-OPRD1 ag 24*, Arrestin-AP2 inh -2, HTR5A ag ctr -3, MOR-DOR inv ag -126, DAGLB inhibitor 0, OPRM1-D1 ag cf 14 and HTR5A ag counter 5.
For O=C1C(O)=CC(=C(c2ccccc2)c2ccccc2)c2ccccc21 the results were HTR5A inv ag 16, OPRM1-OPRD1 ag 20*, Arrestin-AP2 inh -4, HTR5A ag ctr -4, MOR-DOR inv ag -100, DAGLB inhibitor 22, OPRM1-D1 ag cf -1 and HTR5A ag counter -16.
`COc1cc2c(cc1NC(=O)/C=C/c1ccccc1)oc1ccccc12` gave HTR5A inv ag -28, OPRM1-OPRD1 ag 2, Arrestin-AP2 inh -2, HTR5A ag ctr 11, MOR-DOR inv ag -12 and DAGLB inhibitor -7.
For C[C@@H](C[C@@H](O)[C@H](O)C(C)(C)O)[C@@H]1CC[C@]2(C)C3=CC[C@H]4C(C)(C)C(=O)CC[C@]4(C)[C@H]3CC[C@@]12C the results were HTR5A inv ag 8, OPRM1-OPRD1 ag 19*, Arrestin-AP2 inh 1, HTR5A ag ctr -3, MOR-DOR inv ag -112, DAGLB inhibitor -21, OPRM1-D1 ag cf 7 and HTR5A ag counter 0.
CCN(Cc1ccccc1)S(=O)(=O)c1ccc(C(=O)N(CCCN(C)C)c2nc3cc4c(cc3s2)OCO4)cc1 was read as HTR5A inv ag -8, OPRM1-OPRD1 ag 25*, Arrestin-AP2 inh -6, HTR5A ag ctr 3, MOR-DOR inv ag -138, DAGLB inhibitor 2, OPRM1-D1 ag cf 0 and HTR5A ag counter -3.
`CC(NC(=O)c1ccc(NC(=O)CC2SC(N3CCCC3)=NC2=O)cc1)c1ccc(F)cc1` (stereo unspecified) gave HTR5A inv ag -12, OPRM1-OPRD1 ag -3, Arrestin-AP2 inh 23, HTR5A ag ctr 5, MOR-DOR inv ag 11 and DAGLB inhibitor 1.
For O=C(OCC(=O)N1CCCCC1)c1n[nH]c(=O)c2ccccc12 the results were HTR5A inv ag 2, OPRM1-OPRD1 ag -1, Arrestin-AP2 inh -11, HTR5A ag ctr 3, MOR-DOR inv ag 10 and DAGLB inhibitor 1.
`CC(=O)c1ccc(NC(=O)CN2CCOCC2)cc1` gave HTR5A inv ag 5, OPRM1-OPRD1 ag -1, Arrestin-AP2 inh 4, HTR5A ag ctr -1, MOR-DOR inv ag 5 and DAGLB inhibitor -2.
Cn1c(SCC(=O)Nc2ccc(F)cc2)nc2c([nH]c3ccccc32)c1=O was read as HTR5A inv ag -12, OPRM1-OPRD1 ag 25*, Arrestin-AP2 inh 3, HTR5A ag ctr 4, MOR-DOR inv ag -129, DAGLB inhibitor 9, OPRM1-D1 ag cf 18* and HTR5A ag counter 5.
